Measured values taken from ChEMBL document CHEMBL1123176, “Synthesis and antitumor activity of cyclophosphamide analogues. 4. Preparation, kinetic studies, and anticancer screening of "phenylketophosphamide" and similar compounds related to the cyclophosphamide metabolite aldophosphamide” (1986).

Assays:
Mus musculus [1] = experiment: Increased life span against L1210 lymphoid leukemia cells in male BDF1 mice at a dose of 100 mg/kg; format: functional; conditions: for ILS at 100 mg/kg: Mus musculus, BDF1, L1210, dose 100 mg/kg
Outline: (§1)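 Male BDF1 mice, 6 weeks old, implanted ip with 1 × 10^5 L1210 lymphoid leukemia cells on day 0. Dosing was a single ip dose on day 2 in 10% Me2SO, except where noted: x7 schedules given ip on days 2 through 8; some arms given po; some arms in saline vehicle. Read-outs were % increased life span and survivors on day 60; some runs were duplicated.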

Mus musculus [2] = experiment: Increased life span against L1210 lymphoid leukemia cells in male BDF1 mice at a dose of 200 mg/kg; format: functional; conditions: for ILS at 200 mg/kg: Mus musculus, BDF1, L1210; outline: as §1
Mus musculus [3] = experiment: Increased life span against L1210 lymphoid leukemia cells in male BDF1 mice at a dose of 400 mg/kg; format: functional; conditions: for ILS at 400 mg/kg: Mus musculus, BDF1, L1210; outline: as §1
Mus musculus [4] = experiment: Number of survivors on day 60 at a dose of 100 mg/kg; 0/7; format: functional; outline: as §1
Mus musculus [5] = experiment: Number of survivors on day 60 at a dose of 200 mg/kg; 0/7; format: functional; outline: as §1
Mus musculus [6] = experiment: Number of survivors on day 60 at a dose of 400 mg/kg; 0/7; format: functional; outline: as §1
Mus musculus [7] = experiment: Number of survivors on the toxicity day (day = 15) at a dose of 100x1 mg/kg; format: functional
Mus musculus [8] = experiment: Number of survivors on day 60 at a dose of 400 mg/kg; 7/7; format: functional; outline: as §1
Mus musculus [9] = experiment: Number of survivors on day 60 at a dose of 50 mg/kg; 0/7; format: functional; outline: as §1
Mus musculus [10] = experiment: Increased life span against L1210 lymphoid leukemia cells in male BDF1 mice at a dose of 10x7 mg/kg; format: functional; outline: as §1
Mus musculus [11] = experiment: Increased life span against L1210 lymphoid leukemia cells in male BDF1 mice at a dose of 15 mg/kg; format: functional; outline: as §1
Mus musculus [12] = experiment: Increased life span against L1210 lymphoid leukemia cells in male BDF1 mice at a dose of 20x7 mg/kg; format: functional; outline: as §1
Mus musculus [13] = experiment: Increased life span against L1210 lymphoid leukemia cells in male BDF1 mice at a dose of 25 mg/kg; format: functional; outline: as §1
Mus musculus [14] = experiment: Increased life span against L1210 lymphoid leukemia cells in male BDF1 mice at a dose of 30 mg/kg; format: functional; outline: as §1
Mus musculus [15] = experiment: Increased life span against L1210 lymphoid leukemia cells in male BDF1 mice at a dose of 50 mg/kg; format: functional; outline: as §1
Mus musculus [16] = experiment: Increased life span against L1210 lymphoid leukemia cells in male BDF1 mice at a dose of 5x7 mg/kg; format: functional; outline: as §1
Mus musculus [17] = experiment: Increased life span against L1210 lymphoid leukemia cells in male BDF1 mice at a dose of 7.5 mg/kg; format: functional; outline: as §1
Mus musculus [18] = experiment: Compound was ested for antitumor activity against Lewis lung carcinoma cells implanted in CD2F1 female mice at a dose of 25x2 mg/kg; format: functional
Mus musculus [19] = experiment: Compound was ested for antitumor activity against Lewis lung carcinoma cells implanted in female CD2F1 mice at a dose of 100x2 mg/kg; format: functional
Mus musculus [20] = experiment: Compound was ested for antitumor activity against Lewis lung carcinoma cells implanted in female CD2F1 mice at a dose of 200x2 mg/kg; T=Toxic doxe; format: functional, organism-based
Mus musculus [21] = experiment: Compound was ested for antitumor activity against Lewis lung carcinoma cells implanted in female CD2F1 mice at a dose of 50x2 mg/kg; format: functional
Mus musculus [22] = experiment: Compound was ested for antitumor activity against Lewis lung carcinoma cells implanted in male C57BL mice at a dose of 100 mg/kg; format: functional
Mus musculus [23] = experiment: Compound was ested for antitumor activity against Lewis lung carcinoma cells implanted in male CD2F1 mice at a dose of 100x2 mg/kg; format: functional
Mus musculus [24] = experiment: Compound was ested for antitumor activity against Lewis lung carcinoma cells implanted in male CD2F1 mice at a dose of 200x2 mg/kg; format: functional
Mus musculus [25] = experiment: Compound was ested for antitumor activity against Lewis lung carcinoma cells implanted in male CD2F1 mice at a dose of 400x2 mg/kg; Toxic doxe; format: functional, organism-based
Mus musculus [26] = experiment: Compound was ested for antitumor activity against Lewis lung carcinoma cells implanted in male CD2F1 mice at a dose of 5x6 mg/kg; format: functional
Mus musculus [27] = experiment: Number of survivors on day 60 at a dose of 25 mg/kg; 0/7; format: functional; outline: as §1
Mus musculus [28] = experiment: Number of survivors on day 60 at a dose of 5 x 7 ip administration day 2 through day; format: functional; outline: as §1
Mus musculus [29] = experiment: Number of survivors on day 60 at a dose of 7.5 mg/kg; 0/7; format: functional; outline: as §1
Mus musculus [30] = experiment: Number of survivors on the toxicity day (day = 21) at a dose of 100x1 mg/kg; 5/7; format: functional
Mus musculus [31] = experiment: Number of survivors on the toxicity day (day = 5) at a dose of 100x1 mg/kg; 6/6; format: functional
Mus musculus [32] = experiment: Number of survivors on the toxicity day (day = 5) at a dose of 200x1 mg/kg; 5/6; format: functional
Mus musculus [33] = experiment: Number of survivors on the toxicity day (day = 5) at a dose of 200x1 mg/kg; 6/6; format: functional
Mus musculus [34] = experiment: Number of survivors on the toxicity day (day = 5) at a dose of 25x1 mg/kg; 5/6; format: functional
Mus musculus [35] = experiment: Number of survivors on the toxicity day (day = 5) at a dose of 400x1 mg/kg; 5/6; format: functional
Mus musculus [36] = experiment: Number of survivors on the toxicity day (day = 5) at a dose of 50x1 mg/kg; 6/6; format: functional
Mus musculus [37] = experiment: Compound was ested for antitumor activity against Lewis lung carcinoma cells implanted in female CD2F1 mice at a dose of 125 x1 mg/kg; format: functional
Mus musculus [38] = experiment: Compound was ested for antitumor activity against Lewis lung carcinoma cells implanted in female CD2F1 mice at a dose of 250x1 mg/kg; format: functional
Mus musculus [39] = experiment: Compound was ested for antitumor activity against Lewis lung carcinoma cells implanted in female CD2F1 mice at a dose of 500x1 mg/kg; format: functional
Mus musculus [40] = experiment: Compound was ested for antitumor activity against Lewis lung carcinoma cells implanted in female CD2F1 mice at a dose of 62.5x1 mg/kg; format: functional
Mus musculus [41] = experiment: Number of survivors on day 60 at a dose of 200 mg/kg; 1/7; format: functional; outline: as §1
Mus musculus [42] = experiment: Number of survivors on day 60 at a dose of 400 mg/kg; 5/7; format: functional; outline: as §1
Mus musculus [43] = experiment: Number of survivors on the toxicity day (day = 15) at a dose of 125 x1 mg/kg; 6/6; format: functional
Mus musculus [44] = experiment: Number of survivors on the toxicity day (day = 15) at a dose of 250x1 mg/kg; 6/6; format: functional
Mus musculus [45] = experiment: Number of survivors on the toxicity day (day = 15) at a dose of 500x1 mg/kg; 5/6; format: functional
Mus musculus [46] = experiment: Number of survivors on the toxicity day (day = 15) at a dose of 62.5x1 mg/kg; 6/6; format: functional

Molecule O=C(CCOP(=O)(NCCCl)N(CCCl)CCCl)c1ccccc1 (stereo unspecified) has an ILS at 100 mg/kg (Mus musculus [1]) of 29.9%, an ILS at 200 mg/kg (Mus musculus [2]) of 60.6% and an ILS at 400 mg/kg (Mus musculus [3]) of -19.7%. The Survivors (Mus musculus [4]) was 0, the Survivors (Mus musculus [5]) was 0 and the Survivors (Mus musculus [6]) was 0.

In the case of O=P1(N(CCCl)CCCl)NCCCO1 (stereo unspecified) [CYCLOPHOSPHAMIDE ANHYDROUS], the ILS at 100 mg/kg (Mus musculus [1]) is reported as 59.6%, the ILS (Mus musculus [1]; dose 100 mg/kg) is reported as 52.9% and the ILS at 200 mg/kg (Mus musculus [2]) is reported as over 423%. The Survivors (Mus musculus [4]) was 0 and the Survivors (Mus musculus [7]) was 7.

Molecule O=P1(NCCCl)OCCCN1CCCl (stereo unspecified) [IFOSFAMIDE] has an ILS (Mus musculus [2]) of 99.8, an ILS (Mus musculus [3]) of over 617 and a Survivors (Mus musculus [4]) of 0. For the same molecule, the Survivors (Mus musculus [5]) was 0, the Survivors (Mus musculus [8]) was 7 and the Survivors (Mus musculus [9]) was 0.

In the case of NP(=O)(OCCC(=O)c1ccccc1)N(CCCl)CCCl (stereo unspecified), the ILS at 100 mg/kg (Mus musculus [1]) is reported as -34%, the ILS (Mus musculus [10]) is reported as 29.7 and the ILS at 15 mg/kg (Mus musculus [11]) is reported as 16.3%. It also gave an ILS (Mus musculus [12]) of 58.8, an ILS at 25 mg/kg (Mus musculus [13]) of 22.9% and an ILS at 30 mg/kg (Mus musculus [14]) of 35.1%. The ILS at 50 mg/kg (Mus musculus [15]) was 43.9%, the ILS (Mus musculus [16]) was 20.6 and the ILS at 7.5 mg/kg (Mus musculus [17]) was 10.7%. The T/C (Mus musculus [18]) was 163%, the T/C (Mus musculus [19]) was 92% and the T/C (Mus musculus [20]) was “Toxic”. For the same molecule, the T/C (Mus musculus [21]) was 223%, the T/C (Mus musculus [22]) was 63% and the T/C (Mus musculus [23]) was 221%. For the same molecule, the T/C (Mus musculus [24]) was 89%, the T/C (Mus musculus [25]) was “Toxic” and the T/C (Mus musculus [26]) was 106%. The Survivors (Mus musculus [27]) was 0, the Survivors (Mus musculus [28]) was 0 and the Survivors (Mus musculus [29]) was 0. For the same molecule, the Survivors (Mus musculus [30]) was 5, the Survivors (Mus musculus [31]) was 6 and the Survivors (Mus musculus [32]) was 5. It also gave a Survivors (Mus musculus [33]) of 6, a Survivors (Mus musculus [34]) of 5 and a Survivors (Mus musculus [35]) of 5. The Survivors (Mus musculus [36]) was 6 and the Survivors (Mus musculus [9]) was 0.

O=C(CCOP(=O)(NCCCl)NCCCl)c1ccccc1 showed an ILS at 100 mg/kg (Mus musculus [1]) of 51.7%, an ILS at 400 mg/kg (Mus musculus [3]) of over 443% and an ILS at 50 mg/kg (Mus musculus [15]) of 20.2%. For the same molecule, the T/C (Mus musculus [37]) was 138%, the T/C (Mus musculus [38]) was 165% and the T/C (Mus musculus [39]) was 291%. The T/C (Mus musculus [40]) was 117%, the Survivors (Mus musculus [4]) was 0 and the Survivors (Mus musculus [41]) was 1. The Survivors (Mus musculus [42]) was 5, the Survivors (Mus musculus [43]) was 6 and the Survivors (Mus musculus [44]) was 6. For the same molecule, the Survivors (Mus musculus [45]) was 5, the Survivors (Mus musculus [46]) was 6 and the Survivors (Mus musculus [9]) was 0.
